B1: Peroxisomal multifunctional enzyme type 2 (Rattus norvegicus), P97852 (protein)
chain: MASPLRFDGRVVLVTGAGGGLGRAYALAFAERGALVVVNDLGGDFKGVGKGSSAADKVVEEIRRRGGKAVANYDSVEAGEKLVKTALDTFGRIDVVVNNAGILRDRSFSRISDEDWDIIQRVHLRGSFQVTRAAWDHMKKQNYGRIIMTASASGIYGNFGQANYSAAKLGLLGLANTLVIEGRKNNIHCNTIAPNAGSRMTETVMPEDLVEALKPEYVAPLVLWLCHESCEENGGLFEVGAGWIGKLRWERTLGAIVRKRNQPMTPEAVRDNWVKICDFSNASKPKSIQESTGGIIEVLHKIDSEGISQNHTGQVASADASGFAGVVGHKLPSFSSSYTELQCIMYALGVGASVKNPKDLKFVYEGSADFSCLPTFGVIVAQKSLMSGGLAEVPGLSINFAKVLHGEQYLELYKPLPRSGELKCEAVIADILDKGSGIVIVMDVYSYSGKELICYNQFSVFVVGSGGFGGKRTSEKLKAAVAVPSRPPDAVLRDTTSLNQAALYRLSGDSNPLHIDPSFASIAGFEKPILHGLCTFGFSARHVLQQFADNDVSRFKAIKVRFAKPVYPGQTLQTEMWKEGNRIHFQTKVQETGDIVISNAYVDLVPTSGVSAQTPSEGGALQSALVFGEIGRRLKDVGREVVKKVNAVFEWHITKNGNVAAKWTIDLKNGSGEVYQGPAKGSADTTITISDEDFMEVVLGKLNPQNAFFSGRLKARGNIMLSQKLQMILKDYAKL

Key:
Rattus norvegicus [1] = species: Rattus norvegicus; assay: Activity of rat 3-hydroxyacyl-CoA dehydrogenase S137A mutant
Procedure, shortened: (§1)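 Rat liver HAD enzymes (wild-type, Asn208Ala, Ser137Ala) were incubated with 3-hydroxyacyl-CoA substrates or fluorinated analogs and NAD⁺ cofactor, so the forward reaction oxidizes the 3-hydroxyl to a keto group while NAD⁺ is reduced to NADH. Kinetic studies derived parameters including Vmax.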

Rattus norvegicus [2] = species: Rattus norvegicus; assay: Activity of rat 3-hydroxyacyl-CoA dehydrogenase N208A mutant; procedure, shortened: as §1
[3] = substrate: CCCCCC(O)C(F)C(=O)SCCNC(=O)CCNC(=O)[C@H](O)C(C)(C)COP(=O)(O)OP(=O)(O)OC[C@H]1O[C@@H](n2cnc3c(N)ncnc32)[C@H](O)[C@@H]1OP(=O)(O)O; assay: (§2) Activity of rat 3-hydroxyacyl-CoA dehydrogenase; procedure, shortened: as §1
[4] = substrate: CCCCCC(O)CC(=O)SCCNC(=O)CCNC(=O)[C@H](O)C(C)(C)COP(=O)(O)OP(=O)(O)OC[C@H]1O[C@@H](n2cnc3c(N)ncnc32)[C@H](O)[C@@H]1OP(=O)(O)O; assay: as §2; procedure, shortened: as §1
[5] = substrate: CCC/C=C/C(O)C(F)C(=O)SCCNC(=O)CCNC(=O)[C@H](O)C(C)(C)COP(=O)(O)OP(=O)(O)OC[C@H]1O[C@@H](n2cnc3c(N)ncnc32)[C@H](O)[C@@H]1OP(=O)(O)O; assay: as §2; procedure, shortened: as §1
[6] = substrate: CCC/C=C/C(O)CC(=O)SCCNC(=O)CCNC(=O)[C@H](O)C(C)(C)COP(=O)(O)OP(=O)(O)OC[C@H]1O[C@@H](n2cnc3c(N)ncnc32)[C@H](O)[C@@H]1OP(=O)(O)O; assay: as §2; procedure, shortened: as §1

Molecule	Km (Rattus norvegicus [1]) [µM]	Vmax (Rattus norvegicus [1]) [µmol/min/mg]	Km (Rattus norvegicus [2]) [µM]	Vmax (Rattus norvegicus [2]) [µmol/min/mg]	Km [3] [µM]	Km [4] [µM]	Vmax [4] [µmol/min/mg]	Km [5] [µM]	Vmax [5] [µmol/min/mg]	Km [6] [µM]	Vmax [6] [µmol/min/mg]
CCC/C=C/C(O)CC(=O)SCCNC(=O)CCNC(=O)[C@H](O)C(C)(C)COP(=O)(O)OP(=O)(O)OC[C@H]1O[C@@H](n2cnc3c(N)ncnc32)[C@H](O)[C@@H]1OP(=O)(O)O (some centres not stated)	53.2	0.46	49.6	1.08							
CCCCCC(O)CC(=O)SCCNC(=O)CCNC(=O)[C@H](O)C(C)(C)COP(=O)(O)OP(=O)(O)OC[C@H]1O[C@@H](n2cnc3c(N)ncnc32)[C@H](O)[C@@H]1OP(=O)(O)O (some centres not stated)			46.8	0.28							
CCC/C=C/C(O)C(F)C(=O)SCCNC(=O)CCNC(=O)[C@H](O)C(C)(C)COP(=O)(O)OP(=O)(O)OC[C@H]1O[C@@H](n2cnc3c(N)ncnc32)[C@H](O)[C@@H]1OP(=O)(O)O (some centres not stated)	55.7	0.17	44.9	0.1							
B1					69.3	34.6	10.5	46.8	11.7	20	21.8
